test system: ABCB1; assay: Permeability from apical to basolateral side in dog MDCK2-MDR1 cells expressing ABCB1 at 5 uM after 30 mins in presence of compound 15 by LC-MS/MS analysis; assay type: ADME, cell-based, Canis lupus familiaris, MDCK-II; conditions: MDCK-MDR1, with compound 15 (concentration not stated), read-out: permeability
Method in brief: (§1)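 MDR1-transfected MDCKII cells (passage 16–42) were seeded at 50,000 cells cm^-2 on Transwell filters and used on day 6. Monolayers were rinsed in DPBS with 10^-2 M HEPES, pH 7.4, at 37 °C. They were preincubated 30 min in 4.3 mg/mL BSA/DPBSH with or without 5×10^-6 M P-gp inhibitor. 5 μM dye was added apically or basolaterally and samples taken after 1 h at 37 °C with nutation. Quantitation was by LC-MS/MS; P_passive is the mean of P_AB and P_BA under full inhibition. Mean ± SD.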

Row | Compound | Papp A→B at 0.5 h, 5 µM [×10⁻⁶ cm/s]
1 | CN1CCC(C)(C)c2cc3c(cc21)[Se]c1cc2c(cc1=C3c1ccc(C(=S)N3CCCCC3)s1)C(C)(C)CC[N+]=2C.[Cl-] | 0.051

test system: not listed separately; assay: Drug extrusion in human CD8 positive cells assessed as change in mean fluorescence intensity at 5 x 10^-8 M preincubated for 20 mins followed by growth in photosensitizer-free media for 30 mins by flow cytometric analysis relative to control; assay type: cell-based; conditions: 0.5 h, 0.05 µM

Row | Compound | Activity [%]
2 | CN1CCC(C)(C)c2cc3c(cc21)[Se]c1cc2c(cc1=C3c1ccc(C(=S)N3CCCCC3)s1)C(C)(C)CC[N+]=2C.[Cl-] | 57.5

test system: ABCB1; assay: Permeability from apical to basolateral side in dog MDCK2-MDR1 cells expressing ABCB1 at 5 uM after 30 mins in absence of compound 15 by LC-MS/MS analysis; assay type: ADME, cell-based, Canis lupus familiaris, MDCK-II; conditions: MDCK-MDR1, read-out: permeability; method in brief: as §1

Row | Compound | Papp A→B at 0.5 h, 5 µM [×10⁻⁶ cm/s]
3 | CN1CCC(C)(C)c2cc3c(cc21)[Se]c1cc2c(cc1=C3c1ccc(C(=S)N3CCCCC3)s1)C(C)(C)CC[N+]=2C.[Cl-] | 0.15

test system: not listed separately; assay: Drug extrusion in SEB-stimulated human CD25 positive cells assessed as mean fluorescence intensity at 5 x 10^-8 M preincubated for 20 mins followed by growth in photosensitizer-free media for 30 mins by flow cytometric analysis relative to control; conditions: 0.5 h, 0.05 µM

Row | Compound | Flu intensity [a.u.]
4 | CN1CCC(C)(C)c2cc3c(cc21)[Se]c1cc2c(cc1=C3c1ccc(C(=S)N3CCCCC3)s1)C(C)(C)CC[N+]=2C.[Cl-] | 12100

test system: ABCB1; assay: Permeability from basolateral to apical side in dog MDCK2-MDR1 cells expressing ABCB1 at 5 uM after 30 mins in presence of compound 15 by LC-MS/MS analysis; assay type: ADME, cell-based, Canis lupus familiaris, MDCK-II; conditions: MDCK-MDR1, with compound 15 (concentration not stated), read-out: permeability; method in brief: as §1

Row | Compound | Papp B→A at 0.5 h, 5 µM [×10⁻⁶ cm/s]
5 | CN1CCC(C)(C)c2cc3c(cc21)[Se]c1cc2c(cc1=C3c1ccc(C(=S)N3CCCCC3)s1)C(C)(C)CC[N+]=2C.[Cl-] | 0.013

test system: ABCB1; assay: Permeability from basolateral to apical side in dog MDCK2-MDR1 cells expressing ABCB1 at 5 uM after 30 mins in absence of compound 15 by LC-MS/MS analysis; assay type: ADME, cell-based, Canis lupus familiaris, MDCK-II; conditions: MDCK-MDR1, read-out: permeability; method in brief: as §1

Row | Compound | Papp B→A at 0.5 h, 5 µM [×10⁻⁶ cm/s]
6 | CN1CCC(C)(C)c2cc3c(cc21)[Se]c1cc2c(cc1=C3c1ccc(C(=S)N3CCCCC3)s1)C(C)(C)CC[N+]=2C.[Cl-] | 0.63

test system: not listed separately; assay: Drug uptake in SEB-stimulated human CD25 positive cells assessed as mean fluorescence intensity at 5 x 10^-8 M preincubated for 20 mins followed by growth in photosensitizer-free media for 30 mins by flow cytometric analysis relative to control; conditions: 0.5 h, 0.05 µM

Row | Compound | Flu intensity [a.u.]
7 | CN1CCC(C)(C)c2cc3c(cc21)[Se]c1cc2c(cc1=C3c1ccc(C(=S)N3CCCCC3)s1)C(C)(C)CC[N+]=2C.[Cl-] | 14500

test system: HuT78; conditions: human, hut78, 0.5 h, 0.075 µM

Row | Compound | Flu intensity [a.u.]
8 | CN1CCC(C)(C)c2cc3c(cc21)[Se]c1cc2c(cc1=C3c1ccc(C(=S)N3CCCCC3)s1)C(C)(C)CC[N+]=2C.[Cl-] | 13800

test system: not listed separately; assay: Drug extrusion in human CD3 positive cells assessed as change in mean fluorescence intensity at 5 x 10^-8 M preincubated for 20 mins followed by growth in photosensitizer-free media for 30 mins by flow cytometric analysis relative to control; assay type: cell-based; conditions: 0.5 h, 0.05 µM

Row | Compound | Activity [%]
9 | CN1CCC(C)(C)c2cc3c(cc21)[Se]c1cc2c(cc1=C3c1ccc(C(=S)N3CCCCC3)s1)C(C)(C)CC[N+]=2C.[Cl-] | 40.1

test system: HuT78; conditions: human, hut78, 0.5 h, 0.075 µM; remark: another data set of the same source

Row | Compound | Flu intensity [a.u.]
10 | CN1CCC(C)(C)c2cc3c(cc21)[Se]c1cc2c(cc1=C3c1ccc(C(=S)N3CCCCC3)s1)C(C)(C)CC[N+]=2C.[Cl-] | 11700

test system: HuT78; assay: Drug uptake in GFP expressing human HUT78 cells co-cultured with non-stimulated human PBMC cells assessed as change in mean fluorescence intensity at 7.5 x 10^-8 M after 20 mins followed by growth in photosensitizer-free media for 30 mins by flow cytometric analysis relative to control; assay type: cell-based; conditions: hut78, 0.5 h, 0.075 µM

Row | Compound | Activity [%]
11 | CN1CCC(C)(C)c2cc3c(cc21)[Se]c1cc2c(cc1=C3c1ccc(C(=S)N3CCCCC3)s1)C(C)(C)CC[N+]=2C.[Cl-] | 34.6

test system: not listed separately; assay: Drug extrusion in human CD4 positive cells assessed as change in mean fluorescence intensity at 5 x 10^-8 M preincubated for 20 mins followed by growth in photosensitizer-free media for 30 mins by flow cytometric analysis relative to control; assay type: cell-based; conditions: 0.5 h, 0.05 µM

Row | Compound | Activity [%]
12 | CN1CCC(C)(C)c2cc3c(cc21)[Se]c1cc2c(cc1=C3c1ccc(C(=S)N3CCCCC3)s1)C(C)(C)CC[N+]=2C.[Cl-] | 42.8

test system: not listed separately; assay: Drug extrusion in SEB-stimulated human CD25 negative cells assessed as mean fluorescence intensity at 5 x 10^-8 M preincubated for 20 mins followed by growth in photosensitizer-free media for 30 mins by flow cytometric analysis relative to control; conditions: 0.5 h, 0.05 µM

Row | Compound | Flu intensity [a.u.]
13 | CN1CCC(C)(C)c2cc3c(cc21)[Se]c1cc2c(cc1=C3c1ccc(C(=S)N3CCCCC3)s1)C(C)(C)CC[N+]=2C.[Cl-] | 3700

test system: HuT78; assay: (§2) Phototoxicity in GFP expressing human HUT78 cells co-cultured with human PBMC cells assessed as cell survival at 7.5 x 10^-8 M preincubated 20 mins in photosensitizer media followed by growth in photosensitizer-free media for 30 mins measured 18 hrs after exposure to 5 J/cm2 irradiation by FACS analysis; assay type: functional; conditions: HuT78, light or radiation study, read-out: Survival
Method in brief: (§3)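 Non-stimulated PBMCs from healthy donors (Ficoll-separated) were mixed 5:1 with GFP-transfected, sorted (>98%) HUT-78 cells. Cells took up 7.5×10^-8 M photosensitizer for 20 min, then spent 30 min in dye-free medium. They were exposed to 5 J cm^-2 light (600 nm LED) with rotation at 180 rpm. Survival was gated by FACS (GFP, CD3, CD4, CD8) 18 h later versus non-irradiated controls. Triplicate; mean ± SEM.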

Row | Compound | viability at 0.075 µM [%]
14 | CN1CCC(C)(C)c2cc3c(cc21)[Se]c1cc2c(cc1=C3c1ccc(C(=S)N3CCCCC3)s1)C(C)(C)CC[N+]=2C.[Cl-] | 5.6

test system: not listed separately; assay: N-octanol/water partition coefficient, logP of the compound at 23 degC after 1 hr by HPLC based shake flask method; assay type: physicochemical; conditions: not given
Method in brief: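 Shake-flask method using 1-octanol: 3–5 min of mixing, then 1 h settling. Equilibration and measurement were at 23 °C, in triplicate.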

Row | Compound | logP
15 | CN1CCC(C)(C)c2cc3c(cc21)[Se]c1cc2c(cc1=C3c1ccc(C(=S)N3CCCCC3)s1)C(C)(C)CC[N+]=2C.[Cl-] | 3.7

test system: not listed separately; assay: as §2, with “Phototoxicity human CD3 positive cells co-cultured with” for “Phototoxicity in”, “HUT78” for “HUT78 cells co-cultured with human PBMC”; assay type: cell-based; conditions: read-out: Survival; method in brief: as §3

Row | Compound | viability at 18 h, 0.075 µM [%]
16 | CN1CCC(C)(C)c2cc3c(cc21)[Se]c1cc2c(cc1=C3c1ccc(C(=S)N3CCCCC3)s1)C(C)(C)CC[N+]=2C.[Cl-] | 1.5

test system: not listed separately; assay: Drug extrusion in SEB-stimulated human CD25 negative cells assessed as change in mean fluorescence intensity at 5 x 10^-8 M preincubated for 20 mins followed by growth in photosensitizer-free media for 30 mins by flow cytometric analysis relative to control; conditions: 0.5 h, 0.05 µM

Row | Compound | Activity [%]
17 | CN1CCC(C)(C)c2cc3c(cc21)[Se]c1cc2c(cc1=C3c1ccc(C(=S)N3CCCCC3)s1)C(C)(C)CC[N+]=2C.[Cl-] | 30.7

test system: not listed separately; assay: Drug extrusion in SEB-stimulated human CD25 positive cells assessed as change in mean fluorescence intensity at 5 x 10^-8 M preincubated for 20 mins followed by growth in photosensitizer-free media for 30 mins by flow cytometric analysis relative to control; conditions: 0.5 h, 0.05 µM

Row | Compound | Activity [%]
18 | CN1CCC(C)(C)c2cc3c(cc21)[Se]c1cc2c(cc1=C3c1ccc(C(=S)N3CCCCC3)s1)C(C)(C)CC[N+]=2C.[Cl-] | 16.4

test system: ABCB1; assay: Passive permeability in dog MDCK2-MDR1 cells expressing ABCB1 at 5 uM after 30 mins in presence of compound 15 by LC-MS/MS analysis; assay type: ADME, cell-based, Canis lupus familiaris, MDCK-II; conditions: MDCK-MDR1, with compound 15 (concentration not stated), read-out: permeability; method in brief: as §1

Row | Compound | Papp at 0.5 h, 5 µM [×10⁻⁶ cm/s]
19 | CN1CCC(C)(C)c2cc3c(cc21)[Se]c1cc2c(cc1=C3c1ccc(C(=S)N3CCCCC3)s1)C(C)(C)CC[N+]=2C.[Cl-] | < 0.1

test system: not listed separately; assay: Drug uptake in SEB-stimulated human CD25 negative cells assessed as mean fluorescence intensity at 5 x 10^-8 M preincubated for 20 mins followed by growth in photosensitizer-free media for 30 mins by flow cytometric analysis relative to control; conditions: 0.5 h, 0.05 µM

Row | Compound | Flu intensity [a.u.]
20 | CN1CCC(C)(C)c2cc3c(cc21)[Se]c1cc2c(cc1=C3c1ccc(C(=S)N3CCCCC3)s1)C(C)(C)CC[N+]=2C.[Cl-] | 5400
